Screens: PubChem, Sanford-Burnham Center for Chemical Genomics
Apaf1 inhib – human Apaf-1 inhibition | O14727 | reconstituted apoptosome caspase-3 activity, DEVD-Rh110 fluorescence | inhibition, % at 20 µM | 0.71% of 330,000 active | AID 489030; active = inhibition of at least 40% at 20 µM
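Material: reconstituted apoptosome with Apaf-1, cytochrome c, caspase-9, procaspase-3, dATP / Buffer or medium: pH 7.5 Hepes buffer with CHAPS, BSA, DTT / Also added: cytochrome c with DEVD-Rh110 / Schedule: compound with Apaf-1, dATP, procaspase-3 30 min, then 50 min reaction, room temperature / Technique: rhodamine 110 fluorescence at Ex 480/Em 540 nm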
SENP7 block – SENP7 protease inhibition; Q9BQF6; recombinant SENP7, Z-RLRGG-aminoluciferin luminescence, 40 min; inhibition, % at 5 µM; 1.5% of 330,000 active;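 active = inhibition above about 50% at the single test dose, limit read from the data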
SENP6 inh – blocks the human protease SENP6. Q9GZR1. inhibition, % at 10 µM. Recombinant SENP6 catalytic domain, aminoluciferin luminescence. 1.8% of 330,000 active;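 active = inhibition above about 50% at the single tested dose, limit read from the data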
Target sequence (Q9GZR1 628-1112 limits assumed): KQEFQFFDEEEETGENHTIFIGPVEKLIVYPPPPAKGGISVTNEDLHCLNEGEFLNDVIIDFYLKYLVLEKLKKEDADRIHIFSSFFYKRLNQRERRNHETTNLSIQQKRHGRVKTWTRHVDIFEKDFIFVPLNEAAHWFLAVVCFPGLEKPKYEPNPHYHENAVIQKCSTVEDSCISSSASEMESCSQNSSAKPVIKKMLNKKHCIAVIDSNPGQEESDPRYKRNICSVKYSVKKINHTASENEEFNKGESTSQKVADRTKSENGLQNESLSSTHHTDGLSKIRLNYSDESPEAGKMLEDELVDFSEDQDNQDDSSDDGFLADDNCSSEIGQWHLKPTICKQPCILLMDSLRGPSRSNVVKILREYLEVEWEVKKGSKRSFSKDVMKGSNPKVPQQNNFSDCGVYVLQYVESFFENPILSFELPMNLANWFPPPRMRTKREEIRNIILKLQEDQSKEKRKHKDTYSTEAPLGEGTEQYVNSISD
SENP8 block-1 – inhibitors of human SENP8 protease. Q96LD8. recombinant SENP8, Nedd8 substrate fluorescence. inhibition, % at 20 µM. 0.64% of 360,000 active; in the data active = inhibition mostly above about 40%, no sharp cut-off; inactive = mostly below about 27%
Target sequence (Q96LD8 whole entry, looked up): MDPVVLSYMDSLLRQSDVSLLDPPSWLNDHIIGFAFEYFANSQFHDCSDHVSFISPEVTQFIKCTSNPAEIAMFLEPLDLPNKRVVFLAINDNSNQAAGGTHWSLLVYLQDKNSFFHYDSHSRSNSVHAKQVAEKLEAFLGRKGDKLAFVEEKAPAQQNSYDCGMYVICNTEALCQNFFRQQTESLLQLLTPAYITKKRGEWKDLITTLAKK
SENP8 block-2 – blocks the human protease SENP8. inhibition, % at 10 µM. purified SENP8, Z-RLRGG-aminoluciferin cleavage, luminescence. 1.2% of 330,000 active. Q96LD8. AID 2540; in the data active = inhibition above about 50%
UBC13 polyUb – human UBC13 polyubiquitination inhibition | P61088 | UBC13 polyubiquitin chain formation, TR-FRET | inhibition, % at 20 µM | 0.47% of 330,000 active | AID 485273; in the data active = inhibition above about 45%, passing the limit was not always enough
SENP8 conf – human SENP8 inhibition, confirmed; Recombinant SENP8, Z-RLRGG-aminoluciferin luminescence, 60 min; inhibition, % at 12.5 µM; shares compounds with SENP7 block; 40% of 6,200 active;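 active = mean inhibition across replicates above about 50%, limit read from the data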
SENP6 conf – confirmation of human SENP6 protease inhibitors; inhibition, % at 12.5 µM; recombinant SENP6, Z-RLRGG-aminoluciferin luminescence; shares compounds with SENP7 block; 58% of 6,200 active
SENP7 conf – confirmation of human SENP7 protease inhibitors; shares compounds with SENP7 block; recombinant SENP7, Z-RLRGG-aminoluciferin luminescence, 40 min; inhibition, % at 12.5 µM; 69% of 6,200 active; AID 488917
Casp3 select – inhibits human caspase-3 in SENP selectivity test; 60% of 6,200 active; inhibition, % at 12.5 µM; shares compounds with SENP7 block; purified caspase-3, Z-DEVD-aminoluciferin luminescence, 60 min; AID 488918;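 active = mean inhibition above about 50%, limit read from the data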
SENP luc ctr – counter-screen for SENP inhibitors: luminescence interference | inhibition, % at 12.5 µM | Pre-incubated SENP8/Z-RLRGG-aminoluciferin, luciferase luminescence interference | shares compounds with SENP7 block | AID 488919 | 39% of 6,200 active;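 active = mean inhibition above about 50% when retested at one dose, limit read from the data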
Casp3 counter – caspase-3 inhibition (UBC13 counter-screen). 4% of 1,400 active. inhibition, % at 20 µM. Recombinant caspase-3, Caspase-Glo 3/7 luminescence, 60 min. shares compounds with UBC13 polyUb;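 active = mean inhibition across replicates above about 26%, limit read from the data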
UBC13 conf – confirmation of human UBC13 polyubiquitin inhibitors; shares compounds with UBC13 polyUb; UBC13 polyubiquitination, TR-FRET, biochemical; inhibition, % at 10 µM; 68% of 1,400 active; AID 488859; in the data active = inhibition above about 45%
Apaf-1 inh conf2 – Apaf-1 inhibition, single-dose confirmed; shares compounds with Apaf1 inhib; reconstituted apoptosome, caspase-3 DEVD-Rh110 fluorescence; inhibition, % at 20 µM; 25% of 1,800 active; AID 504614;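 active = mean inhibition of at least 40% at 20 µM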
Rh110 quench – counter-screen for Apaf-1 inhibitors: fluorescence interference; shares compounds with Apaf1 inhib; Rh110 fluorescence interference, quenched caspase reaction; activation (fluorescence interference), % at 20 µM; 1,800 tested, under 10 active; AID 504615;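 active = signal rise of 40% or more at 20 µM, treated as a fluorescence artifact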
Apaf1 inh interf – Apaf-1 inhibitor counter-screen fluorescence artifact; AID 588538; fluorescence interference counterscreen, Apaf-1 assay format; shares compounds with Apaf1 inhib; IC50, µM; 460 tested, under 10 active; call rule not given here
Each line names hits and unclear results; the compound was inactive in the other large screens (follow-up assays come after a bar, where shown). Compounds with a hit are over-represented: about 3% of the library has one in this group of screens.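 The calls were made as follows, unless noted: active = mean inhibition above about 50% in the one-dose retest (limit read from the data); inactive = the rest.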

O=C1C=C(Nc2ccccc2C(=O)O)c2ccccc2C1=O	Apaf1 inhib 91, SENP6 inh 86, SENP8 block-2 86 | SENP8 conf inactive | SENP6 conf 93 | SENP7 conf 82 | Casp3 select inactive | SENP luc ctr inactive | Apaf-1 inh conf2 93 | Rh110 quench inactive | Apaf1 inh interf inactive
Nc1ncc(Br)cc1N=Cc1ccccc1	Apaf1 inhib 62, SENP6 inh 72 | SENP8 conf inactive | SENP6 conf inactive | SENP7 conf inactive | Casp3 select inactive | SENP luc ctr inactive | Apaf-1 inh conf2 inactive | Rh110 quench inactive
CCOC(=O)c1ccc(N/C=C/C(=O)c2ccc(OC)c(OC)c2)cc1	none
Cc1ccc(NC(=O)CNc2cc(S(=O)(=O)N3CCOCC3)ccc2N2CCOCC2)cc1S(=O)(=O)N(C)C	none
CCCCNC1=CC(=O)C(=O)c2ccccc21	Apaf1 inhib 96, SENP7 block 81, SENP6 inh 93, SENP8 block-1 85, SENP8 block-2 86 | SENP8 conf 61 | SENP6 conf 87 | SENP7 conf 74 | Casp3 select 91 | SENP luc ctr inactive | Apaf-1 inh conf2 84 | Rh110 quench inactive | Apaf1 inh interf inactive
O=C1C=C(Nc2ccccc2)c2ccccc2C1=O	Apaf1 inhib 92, SENP6 inh 81, SENP8 block-2 73 | SENP8 conf inactive | SENP6 conf 87 | SENP7 conf 72 | Casp3 select inactive | SENP luc ctr inactive | Apaf-1 inh conf2 91 | Rh110 quench inactive | Apaf1 inh interf inactive
CCc1cc[n+](C2=C([O-])c3ccccc3C(=O)/C2=N\S(=O)(=O)c2cccs2)cc1	Apaf1 inhib 68, SENP6 inh 84, SENP8 block-1 90, SENP8 block-2 53 | SENP8 conf inactive | SENP6 conf 80 | SENP7 conf inactive | Casp3 select inactive | SENP luc ctr inactive | Apaf-1 inh conf2 64 | Rh110 quench inactive | Apaf1 inh interf inactive
CCc1ccc(NC2=CC(=O)C(=O)c3ccccc32)cc1	Apaf1 inhib 92, SENP7 block 55, SENP8 block-2 70 | SENP8 conf inactive | SENP6 conf inactive | SENP7 conf inactive | Casp3 select inactive | SENP luc ctr inactive | Apaf-1 inh conf2 86 | Rh110 quench inactive | Apaf1 inh interf inactive
COc1ccc(/C=C/C(=O)OC(C)CN2CCCCC2)cc1 (centres undefined)	none
Cc1ccc(N2CC(=O)Nc3c(oc4nc(-c5ccccc5)cc(C)c34)C2=O)cc1	none
O=C(O)c1cccc(NC2=C(N3CCOCC3)C(=O)c3ccccc3C2=O)c1	Apaf1 inhib 84, SENP6 inh 75, SENP8 block-1 59, SENP8 block-2 57 | SENP8 conf 69 | SENP6 conf 81 | SENP7 conf 60 | Casp3 select 64 | SENP luc ctr inactive | Apaf-1 inh conf2 81 | Rh110 quench inactive | Apaf1 inh interf inactive
C#CCOCCOCCOCCNc1nc(N2CCN(C(=O)[C@H](CCC(=O)O)n3cc(C(N)Cc4ccc(O)cc4)nn3)CC2)nc(N2CCN(C(=O)[C@H](Cc3cc4ccccc4[nH]3)n3cc(C(N)CC(C)C)nn3)CC2)n1 (some centres undefined)	none (no result: SENP8 block-1)
Oc1cccc2c(NC(=S)Nc3ccc(SC(F)F)cc3)cccc12	Apaf1 inhib 53, SENP6 inh 85, SENP8 block-2 53 | SENP8 conf inactive | SENP6 conf inactive | SENP7 conf inactive | Casp3 select inactive | SENP luc ctr inactive | Apaf-1 inh conf2 inactive | Rh110 quench inactive
Nc1ccc2nc(-c3ccc(-c4nc5ccc(N)cc5[nH]4)cc3)[nH]c2c1	none (no result: SENP8 block-1)
CN1CCN(c2nc(-c3ccc(C(C)(C)C)cc3)nc3ccccc23)CC1	Apaf1 inhib 43, SENP6 inh 54 | SENP8 conf inactive | SENP6 conf inactive | SENP7 conf inactive | Casp3 select inactive | SENP luc ctr inactive | Apaf-1 inh conf2 inactive | Rh110 quench inactive
CCCCCC(=O)NC(=S)Nc1ccc2oc(=O)ccc2c1	none
CCc1ccc(C2CC(c3ccc(Cl)cc3)n3nc(N)nc3N2)cc1 (centres undefined)	none
CC(=O)COc1ccc2cc(-c3ccccc3)c(=O)oc2c1	none
COc1cc(/C=C2\C(=O)ON=C2c2ccc(Cl)cc2)ccc1O	none (no result: SENP8 block-1)
Cc1cc(C)n2nc(SCC(=O)NC(=O)c3ccc(OC(F)F)cc3)nc2n1	none
CCOC(=O)c1c(CN(C)C)n(C)c2c(O)c(N=NC(N)=O)c3ccc(Br)cc3c12	Apaf1 inhib 95, SENP6 inh 68, SENP8 block-1 79 | SENP8 conf inactive | SENP6 conf inactive | SENP7 conf inactive | Casp3 select inactive | SENP luc ctr inactive | Apaf-1 inh conf2 53 | Rh110 quench inactive | Apaf1 inh interf inactive
CC(C)(C)c1ccc2c(c1)C(=O)c1ccccc1C2=O	SENP7 block 96, SENP6 inh 96, SENP8 block-2 66, UBC13 polyUb 54 | SENP8 conf inactive | SENP6 conf 59 | SENP7 conf 82 | Casp3 select inactive | SENP luc ctr inactive | Casp3 counter 96 | UBC13 conf inactive
Cc1ccc(C(=O)NNc2cc(N3CCCC3)nc(N3CCCC3)n2)cc1	Apaf1 inhib 97, SENP6 inh 82, SENP8 block-2 95 (no result: SENP8 block-1) | SENP8 conf 52 | SENP6 conf 87 | SENP7 conf 50 | Casp3 select inactive | SENP luc ctr inactive | Apaf-1 inh conf2 89 | Rh110 quench inactive | Apaf1 inh interf inactive
